Reference: ChEMBL document CHEMBL5696442, “Discovery of type II inhibitors of TGFβ-activated kinase 1 (TAK1) and mitogen-activated protein kinase kinase kinase kinase 2 (MAP4K2)” (J Med Chem, 2015)

What was measured:
[1] = molecular target: T1, Aurora kinase A (Homo sapiens) (UniProt O14965); assay: Inhibition of AurA Lys2 labeling site in human A-375 cells at 5 uM by KiNativ Profiling analysis relative to control; assay type: cell-based
T1 sequence (whole entry): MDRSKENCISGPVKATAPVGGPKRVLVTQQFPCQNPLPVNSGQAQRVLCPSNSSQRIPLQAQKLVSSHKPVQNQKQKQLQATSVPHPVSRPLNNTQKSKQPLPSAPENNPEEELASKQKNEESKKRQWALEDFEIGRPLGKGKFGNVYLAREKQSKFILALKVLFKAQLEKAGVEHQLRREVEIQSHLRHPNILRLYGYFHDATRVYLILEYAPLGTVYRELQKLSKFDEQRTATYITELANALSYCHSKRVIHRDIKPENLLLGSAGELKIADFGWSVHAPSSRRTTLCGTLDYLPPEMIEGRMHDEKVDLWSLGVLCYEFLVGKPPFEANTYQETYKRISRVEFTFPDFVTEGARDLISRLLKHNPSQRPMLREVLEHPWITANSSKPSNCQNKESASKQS
How it was run: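 Live A375 melanoma cells were treated with compound at 5 or 0.5 μM, then lysed. The lysates were labeled with a lysine-reactive ATP or ADP-biotin probe. Kinase protection from probe labeling was measured by KiNativ.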

[2] = molecular target: T2, Serine/threonine-protein kinase NLK (Homo sapiens) (UniProt Q9UBE8); assay: Inhibition of NLK Lys2 labeling site in human A-375 cells at 5 uM by KiNativ Profiling analysis relative to control; assay type: cell-based
T2 sequence (whole entry): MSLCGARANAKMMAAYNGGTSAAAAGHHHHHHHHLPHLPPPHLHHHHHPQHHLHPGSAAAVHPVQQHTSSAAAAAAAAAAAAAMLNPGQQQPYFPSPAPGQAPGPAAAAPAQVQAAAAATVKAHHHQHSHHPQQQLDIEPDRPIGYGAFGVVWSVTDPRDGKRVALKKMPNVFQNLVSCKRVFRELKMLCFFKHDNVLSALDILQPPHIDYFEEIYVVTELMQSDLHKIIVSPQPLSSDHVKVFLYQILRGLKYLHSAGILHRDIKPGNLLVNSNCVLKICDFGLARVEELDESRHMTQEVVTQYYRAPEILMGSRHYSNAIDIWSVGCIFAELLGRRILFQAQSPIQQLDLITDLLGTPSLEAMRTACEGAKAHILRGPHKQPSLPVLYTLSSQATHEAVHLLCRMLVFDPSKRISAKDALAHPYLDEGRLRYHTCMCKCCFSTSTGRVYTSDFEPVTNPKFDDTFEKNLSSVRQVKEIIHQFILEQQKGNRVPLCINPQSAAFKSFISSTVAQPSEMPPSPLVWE

[3] = molecular target: Interferon-induced, double-stranded RNA-activated protein kinase (Homo sapiens) (UniProt P19525); assay: Inhibition of PKR Lys2 labeling site in human A-375 cells at 5 uM by KiNativ Profiling analysis relative to control; assay type: cell-based
Interferon-induced, double-stranded RNA-activated protein kinase (Homo sapiens), sequence (P19525 whole entry): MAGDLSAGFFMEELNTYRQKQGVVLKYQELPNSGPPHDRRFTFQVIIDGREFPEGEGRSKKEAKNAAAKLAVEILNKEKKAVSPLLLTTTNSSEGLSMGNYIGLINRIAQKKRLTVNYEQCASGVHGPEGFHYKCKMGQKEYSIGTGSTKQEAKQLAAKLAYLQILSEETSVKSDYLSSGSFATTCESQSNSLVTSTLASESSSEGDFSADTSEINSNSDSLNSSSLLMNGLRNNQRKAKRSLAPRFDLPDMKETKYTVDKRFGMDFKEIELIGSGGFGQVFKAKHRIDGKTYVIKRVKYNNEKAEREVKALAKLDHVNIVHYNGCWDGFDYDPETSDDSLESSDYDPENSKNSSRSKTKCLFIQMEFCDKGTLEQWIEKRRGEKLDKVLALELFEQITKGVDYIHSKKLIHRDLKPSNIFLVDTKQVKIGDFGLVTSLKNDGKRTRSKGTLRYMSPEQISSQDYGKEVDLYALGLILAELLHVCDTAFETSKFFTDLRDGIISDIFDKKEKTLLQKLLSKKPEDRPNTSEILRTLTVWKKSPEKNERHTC

[4] = molecular target: Serine/threonine-protein kinase/endoribonuclease IRE1 (Homo sapiens) (UniProt O75460); assay: Inhibition of IRE1 Lys2 labeling site in human A-375 cells at 0.5 uM by KiNativ Profiling analysis relative to control; assay type: cell-based
Serine/threonine-protein kinase/endoribonuclease IRE1 (Homo sapiens), sequence (O75460 19-977 limits assumed): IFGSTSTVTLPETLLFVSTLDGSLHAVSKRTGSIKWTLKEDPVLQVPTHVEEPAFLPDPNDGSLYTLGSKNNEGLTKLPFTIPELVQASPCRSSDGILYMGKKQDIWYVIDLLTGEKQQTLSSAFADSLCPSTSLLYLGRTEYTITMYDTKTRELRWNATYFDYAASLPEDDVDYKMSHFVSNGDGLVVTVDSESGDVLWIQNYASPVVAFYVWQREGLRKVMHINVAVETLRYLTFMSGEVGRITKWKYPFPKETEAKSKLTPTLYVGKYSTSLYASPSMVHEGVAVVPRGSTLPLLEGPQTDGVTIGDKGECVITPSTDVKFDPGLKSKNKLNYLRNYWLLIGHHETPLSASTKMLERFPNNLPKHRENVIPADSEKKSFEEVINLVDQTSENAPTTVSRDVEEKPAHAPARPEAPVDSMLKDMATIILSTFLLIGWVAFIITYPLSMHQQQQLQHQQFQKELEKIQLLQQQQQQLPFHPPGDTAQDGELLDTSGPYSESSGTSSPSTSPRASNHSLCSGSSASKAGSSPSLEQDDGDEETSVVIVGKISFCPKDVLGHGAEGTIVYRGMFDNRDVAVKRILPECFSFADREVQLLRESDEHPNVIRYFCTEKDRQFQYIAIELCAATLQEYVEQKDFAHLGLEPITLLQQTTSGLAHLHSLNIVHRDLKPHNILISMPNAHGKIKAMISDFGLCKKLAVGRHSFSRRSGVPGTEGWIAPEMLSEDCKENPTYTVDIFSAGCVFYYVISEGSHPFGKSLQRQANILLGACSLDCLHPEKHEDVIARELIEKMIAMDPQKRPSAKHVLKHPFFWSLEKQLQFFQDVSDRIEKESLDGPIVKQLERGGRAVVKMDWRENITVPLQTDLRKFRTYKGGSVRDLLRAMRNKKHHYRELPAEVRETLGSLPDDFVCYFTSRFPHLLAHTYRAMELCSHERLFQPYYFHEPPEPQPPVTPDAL

[5] = molecular target: Dual specificity mitogen-activated protein kinase kinase 2 (Homo sapiens) (UniProt P36507); assay: Inhibition of MAP2K2 Lys2 labeling site in human A-375 cells at 0.5 uM by KiNativ Profiling analysis relative to control; assay type: cell-based
Dual specificity mitogen-activated protein kinase kinase 2 (Homo sapiens), sequence (P36507 whole entry): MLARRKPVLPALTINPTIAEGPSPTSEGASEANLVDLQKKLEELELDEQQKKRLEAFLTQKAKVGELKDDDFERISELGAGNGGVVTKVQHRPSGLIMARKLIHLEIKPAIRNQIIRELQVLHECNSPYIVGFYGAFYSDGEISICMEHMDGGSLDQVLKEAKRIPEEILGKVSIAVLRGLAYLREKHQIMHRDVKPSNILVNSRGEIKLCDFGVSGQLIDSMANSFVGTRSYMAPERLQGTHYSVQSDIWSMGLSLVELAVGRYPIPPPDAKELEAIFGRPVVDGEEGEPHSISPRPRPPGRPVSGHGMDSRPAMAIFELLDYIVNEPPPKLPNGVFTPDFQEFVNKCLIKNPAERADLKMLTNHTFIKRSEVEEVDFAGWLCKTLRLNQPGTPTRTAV

[6] = molecular target: T3, Mitogen-activated protein kinase 12 (Homo sapiens) (UniProt P53778); assay: Inhibition of p38 gamma Lys2 labeling site in human A-375 cells at 0.5 uM by KiNativ Profiling analysis relative to control; assay type: cell-based
T3 sequence (whole entry): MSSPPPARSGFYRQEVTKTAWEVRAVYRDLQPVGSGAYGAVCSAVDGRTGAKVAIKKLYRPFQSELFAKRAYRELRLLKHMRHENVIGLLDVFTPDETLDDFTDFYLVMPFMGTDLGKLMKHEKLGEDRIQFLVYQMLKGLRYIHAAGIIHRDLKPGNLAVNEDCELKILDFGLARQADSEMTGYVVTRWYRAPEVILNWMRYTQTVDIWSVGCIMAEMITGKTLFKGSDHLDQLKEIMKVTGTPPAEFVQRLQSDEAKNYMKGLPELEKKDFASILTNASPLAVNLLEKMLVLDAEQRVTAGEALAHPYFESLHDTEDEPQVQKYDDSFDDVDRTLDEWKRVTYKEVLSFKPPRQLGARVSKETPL

[7] = molecular target: Serine/threonine-protein kinase MARK2 (Homo sapiens) (UniProt Q7KZI7); assay: Inhibition of MARK2 Lys2 labeling site harbouring DLKAENLLLDADMNIK in human A-375 cells at 0.05 uM by KiNativ Profiling analysis relative to control; assay type: cell-based
Serine/threonine-protein kinase MARK2 (Homo sapiens), sequence (Q7KZI7 whole entry): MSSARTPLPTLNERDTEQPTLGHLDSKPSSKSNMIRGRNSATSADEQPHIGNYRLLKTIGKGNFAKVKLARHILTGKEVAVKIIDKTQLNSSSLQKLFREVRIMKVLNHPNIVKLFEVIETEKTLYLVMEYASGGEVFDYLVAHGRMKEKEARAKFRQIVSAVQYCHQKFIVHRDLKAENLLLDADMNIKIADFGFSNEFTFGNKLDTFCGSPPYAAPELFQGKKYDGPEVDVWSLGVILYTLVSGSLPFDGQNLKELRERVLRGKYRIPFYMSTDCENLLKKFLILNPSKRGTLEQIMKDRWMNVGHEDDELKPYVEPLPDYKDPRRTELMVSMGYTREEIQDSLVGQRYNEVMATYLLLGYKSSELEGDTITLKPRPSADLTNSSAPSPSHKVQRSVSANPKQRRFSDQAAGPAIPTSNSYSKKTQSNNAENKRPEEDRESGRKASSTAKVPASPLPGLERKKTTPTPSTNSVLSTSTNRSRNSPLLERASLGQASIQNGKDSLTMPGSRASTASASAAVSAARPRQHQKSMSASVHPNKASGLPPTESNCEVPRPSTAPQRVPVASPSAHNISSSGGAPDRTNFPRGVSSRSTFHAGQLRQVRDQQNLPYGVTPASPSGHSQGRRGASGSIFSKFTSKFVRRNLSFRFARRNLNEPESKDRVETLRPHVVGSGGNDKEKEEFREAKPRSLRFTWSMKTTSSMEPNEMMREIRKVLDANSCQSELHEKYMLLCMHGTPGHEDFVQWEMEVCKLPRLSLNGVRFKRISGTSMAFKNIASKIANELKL

[8] = molecular target: T4, Ephrin type-B receptor 4 (Homo sapiens) (UniProt P54760); assay: Inhibition of EphB4 ACT labeling site in human Huh-7 cells at 1 uM by KiNativ Profiling analysis relative to control; assay type: cell-based
T4 sequence (whole entry): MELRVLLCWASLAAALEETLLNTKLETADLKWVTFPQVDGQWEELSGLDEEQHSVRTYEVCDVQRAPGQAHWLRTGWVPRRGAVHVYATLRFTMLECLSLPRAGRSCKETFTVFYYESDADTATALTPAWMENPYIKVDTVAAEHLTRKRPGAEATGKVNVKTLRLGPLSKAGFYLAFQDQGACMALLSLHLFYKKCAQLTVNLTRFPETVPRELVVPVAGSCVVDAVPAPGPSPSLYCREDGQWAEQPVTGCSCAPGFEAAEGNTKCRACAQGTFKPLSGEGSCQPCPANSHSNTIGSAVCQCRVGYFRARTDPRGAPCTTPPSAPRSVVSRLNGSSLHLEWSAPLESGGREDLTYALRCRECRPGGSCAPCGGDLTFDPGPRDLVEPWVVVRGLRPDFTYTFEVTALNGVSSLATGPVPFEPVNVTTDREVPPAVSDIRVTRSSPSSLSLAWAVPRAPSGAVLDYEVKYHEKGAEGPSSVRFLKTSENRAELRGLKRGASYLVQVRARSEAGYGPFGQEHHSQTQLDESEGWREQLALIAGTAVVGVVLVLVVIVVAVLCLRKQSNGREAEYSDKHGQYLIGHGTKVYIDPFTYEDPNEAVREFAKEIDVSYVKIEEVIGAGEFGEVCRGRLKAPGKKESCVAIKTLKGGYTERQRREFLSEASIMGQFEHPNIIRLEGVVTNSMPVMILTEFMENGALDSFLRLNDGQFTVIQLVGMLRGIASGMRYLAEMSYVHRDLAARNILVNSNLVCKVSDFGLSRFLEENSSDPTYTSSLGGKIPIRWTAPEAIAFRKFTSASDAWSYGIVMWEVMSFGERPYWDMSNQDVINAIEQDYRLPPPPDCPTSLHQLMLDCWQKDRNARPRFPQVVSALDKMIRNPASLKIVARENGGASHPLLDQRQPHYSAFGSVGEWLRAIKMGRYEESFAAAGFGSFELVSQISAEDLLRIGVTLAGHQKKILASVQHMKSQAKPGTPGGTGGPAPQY

[9] = molecular target: T4, Ephrin type-B receptor 4 (Homo sapiens); assay: Inhibition of EphB4 ACT labeling site in human Huh-7 cell lysate at 1 uM by KiNativ Profiling analysis relative to control; assay type: subcellular

CCN1CCN(Cc2ccc(NC(=O)c3ccc(C)c(/C=C/c4cnc5[nH]ccc5c4OC)c3)cc2C(F)(F)F)CC1
inhibition [1]: 19.3% | inhibition [2]: 66.6% | inhibition [3]: -6.7% | inhibition [4]: -9.6% | inhibition [5]: 1.8% | inhibition [6]: 25.2% | inhibition [7]: 11.6%

CCN1CCN(Cc2ccc(NC(=O)c3ccc(C)c(Oc4ccnc5[nH]ccc45)c3)cc2C(F)(F)F)CC1
inhibition [1]: -0.8% | inhibition [2]: 18.9% | inhibition [3]: 2.1% | inhibition [4]: 4.5% | inhibition [5]: -3.9% | inhibition [6]: 86.2% | inhibition [7]: 19.5% | inhibition [8]: 12.1%

CNc1cc(Oc2cc(C(=O)Nc3cc(-n4cnc(C)c4)cc(C(F)(F)F)c3)ccc2C)ncn1
inhibition [9]: 1.2%

CNc1cc(Oc2cc(C(=O)Nc3cc(N4CCN(C)CC4)cc(C(F)(F)F)c3)ccc2C)ncn1
inhibition [9]: 0.2% | inhibition [8]: 75.4%
